Hits are enriched below; roughly 2.6% of the tested compounds scored in any of these assays.
SENP7 block: SENP7 protease inhibitors, primary screen, biochemical, luminescence, uHTS; Sentrin-specific protease 7 (Homo sapiens), Q9BQF6; recombinant SENP7, Z-RLRGG-aminoluciferin luminescence, 40 min; inhibition, % at 5 µM; 330,000 tested, 1.5% active; AID 434973, 2010;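 active = inhibition above about 50% at the single test dose, limit read from the data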
SENP8 block-1: SENP8 protease inhibitors, primary screen, biochemical, luminescence; Sentrin-specific protease 8 (Homo sapiens), Q96LD8; AID 2540, 2010; inhibition, % at 10 µM; 330,000 tested, 1.2% active; purified SENP8, Z-RLRGG-aminoluciferin cleavage; in the data active = inhibition above about 50%
Target sequence (Q96LD8 whole entry, looked up): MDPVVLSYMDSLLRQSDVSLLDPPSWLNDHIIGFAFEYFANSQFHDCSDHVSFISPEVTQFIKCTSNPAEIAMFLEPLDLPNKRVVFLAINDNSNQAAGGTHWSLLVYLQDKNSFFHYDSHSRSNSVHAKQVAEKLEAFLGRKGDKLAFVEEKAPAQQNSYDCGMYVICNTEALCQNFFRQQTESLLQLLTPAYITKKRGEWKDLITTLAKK
SENP8 block-2: human SENP8 protease inhibitors, primary screen, biochemical, fluorescence, Nedd8 protein substrate, uHTS; Sentrin-specific protease 8 (Homo sapiens), Q96LD8; recombinant SENP8; inhibition, % at 20 µM; 360,000 tested, 0.64% active; AID 602440, 2012; in the data active = inhibition mostly above about 40%, no sharp cut-off; inactive = mostly below about 27%
SENP1 inh: human SENP1 catalytic domain inhibitors, primary screen, biochemical, FRET, uHTS; recombinant SENP1 catalytic domain, CyPet-SUMO1-YPet FRET cleavage; inhibition, % at 10 µM; 360,000 tested, 0.21% active;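 active = inhibition at least 30% at 10 µM, raw YFP signal under a set limit, fluorescence ratio 0.5 to 1.5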
Target sequence (Q9P0U3 419-644 limits assumed): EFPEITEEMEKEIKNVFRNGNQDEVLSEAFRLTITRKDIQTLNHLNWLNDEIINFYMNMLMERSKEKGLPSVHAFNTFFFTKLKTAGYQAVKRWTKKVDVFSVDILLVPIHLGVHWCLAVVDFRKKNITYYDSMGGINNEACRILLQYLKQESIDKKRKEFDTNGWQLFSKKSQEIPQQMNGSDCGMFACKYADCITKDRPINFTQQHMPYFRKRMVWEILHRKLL
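Controls: no-enzyme wells low, DMSO-plus-enzyme wells high control. Test system: human recombinant His6-tagged SENP1 catalytic domain enzyme. Reagent: SFCypet-SUMO1-SFYpet FRET protein substrate, 25 nM final. Doses: one dose per compound, 10 µM, 0.5% DMSO. Detection: FRET, CFP and YFP emission. Timing: 50 min reaction at room temperature.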
SENP6 block: SENP6 protease inhibitors, primary screen, biochemical, luminescence, uHTS. Recombinant SENP6 catalytic domain, aminoluciferin luminescence. inhibition, % at 10 µM. Sentrin-specific protease 6 (Homo sapiens), Q9GZR1. 330,000 tested, 1.8% active;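 active = inhibition above about 50% at the single tested dose, limit read from the data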
Platelet DG rel: inhibitors of platelet dense granule secretion, primary screen, cell-based, MLPCN, human platelets. AID 1663, 2009. inhibition, %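 (compounds screened at 7.5 µM in platelet-rich plasma)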. 300,000 tested, 0.22% active. human platelet-rich plasma, SFLLRN dense granule ATP release, luminescence;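 active = mean replicate score, as percent of positive control, at or above 50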
SENP8 confirm: SENP8 protease inhibitors, retest, confirmation, biochemical, luminescence, single concentration. inhibition, % at 12.5 µM. Recombinant SENP8, Z-RLRGG-aminoluciferin luminescence, 60 min. 6,200 tested, 40% active. AID 488912, 2010. shares compounds with SENP7 block;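 active = mean inhibition across replicates above about 50%, limit read from the data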
SENP6 conf: SENP6 protease inhibitors, confirmation, biochemical, luminescence, single concentration; inhibition, % at 12.5 µM; shares compounds with SENP7 block; 6,200 tested, 58% active; AID 488915, 2010; recombinant SENP6, Z-RLRGG-aminoluciferin luminescence
SENP7 confirm: SENP7 protease inhibitors, retest, confirmation, biochemical, luminescence, single concentration; shares compounds with SENP7 block; recombinant SENP7, Z-RLRGG-aminoluciferin luminescence, 40 min; inhibition, % at 12.5 µM; 6,200 tested, 69% active; AID 488917, 2010
Casp3 SENP sel: caspase-3 protease inhibitors, confirmation, selectivity assay for SENP inhibitor project, biochemical, single concentration. AID 488918, 2010. purified caspase-3, Z-DEVD-aminoluciferin luminescence, 60 min. shares compounds with SENP7 block. 6,200 tested, 60% active. inhibition, % at 12.5 µM;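 active = mean inhibition above about 50%, limit read from the data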
Target sequence (P42574 28-227 limits assumed): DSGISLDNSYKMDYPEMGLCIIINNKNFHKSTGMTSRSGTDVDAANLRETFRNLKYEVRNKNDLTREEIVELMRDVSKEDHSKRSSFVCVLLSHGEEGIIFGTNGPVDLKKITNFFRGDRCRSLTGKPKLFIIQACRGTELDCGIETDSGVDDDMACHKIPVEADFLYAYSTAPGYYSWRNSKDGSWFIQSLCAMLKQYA
Luc interf: counter-screen for SENP inhibitors: luminescence interference | 6,200 tested, 39% active | AID 488919 | Pre-incubated SENP8/Z-RLRGG-aminoluciferin, luciferase luminescence interference | inhibition, % at 12.5 µM | shares compounds with SENP7 block;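 active = mean inhibition above about 50% when retested at one dose, limit read from the data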
Numbers stand for hits; 0 = inactive; - = no result given.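 Rule for the calls, unless noted: active = mean inhibition above about 50% in the one-dose retest (limit read from the data); inactive = the rest.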

SMILES	SENP7 block	SENP8 block-1	SENP8 block-2	SENP1 inh	SENP6 block	Platelet DG rel	SENP8 confirm	SENP6 conf	SENP7 confirm	Casp3 SENP sel	Luc interf
Cc1ccsc1C(=O)OCc1csc(-c2ccccc2)n1	99	96	0	0	96	0	96	92	0	94	88
CCOC(=O)C1=C(c2ccccc2)NC(=O)NC1c1cc(OC)c(OC)c(OC)c1 (stereo not drawn)	0	0	0	0	0	-	-	-	-	-	-
O=C(c1ccc(F)cc1)c1cc2ccccc2o1	66.6	51.5	0	0	83.7	0	0	0	83.5	57.2	0
Cc1cccc(-c2nc(-c3ccncc3)no2)c1	82	79	0	0	0	0	58	84	97	85	56
O=[N+]([O-])c1ccc(/C=C/c2ccc3ccccc3n2)cc1	94	91	0	0	93	0	64	78	94	78	0
COc1cc(C(=O)NCC(=O)N/N=C(/C)c2cccs2)cc(OC)c1OC	0	0	0	0	0	0	-	-	-	-	-
Cn1cccc1/C=N/NC(=O)c1cc2ccccc2cc1O	0	0	0	0	59	0	56	54	84	68	0
O=C(Nc1ccccc1F)c1ccc2snnc2c1	0	0	0	0	51	0	0	0	65	72	0
COc1ccc(-c2cc3ccc(OCC(C)=O)cc3oc2=O)cc1OC	0	0	0	0	0	0	-	-	-	-	-
O=C(N/N=C/c1c(Cl)cccc1Cl)c1n[nH]c2c1CCCC2	71	68	0	0	0	0	0	72	92	80	0
Cc1ccc(C(=O)Nc2nc(C)c(C)s2)o1	79	58	0	0	74	0	0	72	92	91	75
CC1(c2nnnn2Cc2ccccc2)CCC(=O)N1C1CC1 (stereo not drawn)	-	-	0	0	-	-	-	-	-	-	-
CN(C(=S)Nc1ccccc1)c1ccccc1	0	0	0	0	0	0	-	-	-	-	-
CS(=O)(=O)c1cccc(C(=O)Nc2cccc(-c3nc4ccccc4[nH]3)c2)c1	96	91	0	0	96	0	96	97	102	0	96
CCCCn1nnnc1C(c1ccccc1)N1CCN(c2cccc(C)c2C)CC1 (stereo not drawn)	-	-	0	0	-	-	-	-	-	-	-
O=C(COC(=O)c1ccc(S(=O)(=O)N2CCCCCC2)cc1)NCc1ccc(Cl)cc1	0	0	0	0	0	-	-	-	-	-	-
COc1ccccc1Nc1cc2cc(Br)ccc2c(=O)[nH]1	96	97	0	0	98	0	86	97	94	86	0
COc1ccc(NC(=O)C2(C)Cc3c(-c4cccc(C(F)(F)F)c4)ccnc3O2)cc1OC (stereo not drawn)	-	-	0	0	-	-	-	-	-	-	-
C[C@H](NC(=O)[C@@H]1CCCN1C(=O)[C@@H]1CCCN1C(=O)c1ccc(Cl)cc1)c1ccccc1	-	-	0	0	-	-	-	-	-	-	-
Cc1ccc(O)c(C2=Nc3ccccc3C2(C)C)c1	56	0	0	0	71	0	0	64	89	0	0
CN(Cc1ccc(Cl)c(Cl)c1)C(c1cc2ccccc2o1)c1nnnn1C(C)(C)C (stereo not drawn)	-	-	0	0	-	-	-	-	-	-	-
CCN1CCN(C(=O)c2ccc(-c3nc4ccccc4s3)s2)CC1	0	0	0	0	61	0	56	52	82	69	0
COC(=O)C1CCN(C(=O)COC(=O)COc2ccc(C#N)cc2)CC1	0	0	0	0	0	0	-	-	-	-	-
CC(C)CCN1C(=O)CSCC1(C)C(=O)NC(C)C (stereo not drawn)	-	-	0	0	-	-	-	-	-	-	-
Cc1ccc(C2=NNC(c3cccc(F)c3)S2)cc1 (stereo not drawn)	95	87	0	0	89	0	0	51	0	51	0
SMILES	SENP7 block	SENP8 block-1	SENP8 block-2	SENP1 inh	SENP6 block	Platelet DG rel	SENP8 confirm	SENP6 conf	SENP7 confirm	Casp3 SENP sel	Luc interf
O=C(NC1=NCCS1)c1ccc(Cl)c(Cl)c1	59.9	0	0	0	69.5	0	0	63.0	0	64.6	0
CN(CCO)c1nc(N)c2c(N)nc3c(c2c1C#N)CC(=O)N3C1CCCC1	96	96	-	-	91	0	0	0	0	0	0
Cc1cnc(NC(=O)COc2ccccc2Cl)s1	92	77	0	0	90	0	66	91	99	90	0
O=C(NC1=NCCS1)c1csc2ccccc12	72.6	60.3	0	0	80.7	0	0	68.5	89.4	77.9	73.6
CC(=O)N1CCN(C(=O)COC(=O)c2oc3ccccc3c2C)CC1	0	0	0	0	0	-	-	-	-	-	-
COc1cc(C(CC(=O)Nc2cccc(C)n2)N2Cc3ccccc3C2=O)cc(OC)c1OC (stereo not drawn)	0	0	0	0	0	0	-	-	-	-	-
COc1ccc(N(C(=O)c2cnccn2)C(C(=O)NC2CCCCC2)c2cc(OC)c(OC)c(OC)c2)cc1 (stereo not drawn)	0	0	0	0	0	0	-	-	-	-	-
COc1ccc(NC(=O)c2sc(SC)nc2N)cc1	52	0	0	0	0	0	0	0	74	64	52
CCCNC(=O)C1(C)CCN(C(=O)c2cc(F)cc(F)c2)C1 (stereo not drawn)	-	-	0	0	-	-	-	-	-	-	-
CCOC(=O)C1CCN(Cc2ccccn2)CC1	0	0	-	-	0	0	-	-	-	-	-
COc1ccc(C(=O)Nc2nccs2)cc1OC	0	0	0	0	0	0	-	-	-	-	-
O=C(COc1ccc2ccccc2c1)Nc1nccs1	77	66	0	0	61	0	0	89	99	81	76
CC(C)(C)OC(=O)N1CCC(c2c(C(=O)NCC3CCN(C4CCCC4)C3)cnn2-c2ccc(F)cc2)CC1 (stereo not drawn)	56	0	0	0	0	0	0	0	0	0	0
O=C1c2cccnc2C(=O)N1CO	0	0	0	0	0	0	-	-	-	-	-

High-throughput results deposited in PubChem BioAssay by several laboratories.
